Results published in ChEMBL document CHEMBL1759938, “Antioxidant xanthone derivatives induce cell cycle arrest and apoptosis and enhance cell death induced by cisplatin in NTUB1 cells associated with ROS” (Eur J Med Chem, 2011).
The source made the active and inactive calls. No cut-off for these calls is given here.

How the values were obtained:
[1] = molecular target: Xanthine dehydrogenase/oxidase (Homo sapiens, UniProt P47989); test: Inhibition of xanthine oxidase activity assessed as uric acid formation pretreated for 15 mins before substrate addition measured after 5 mins; details: for inhibition (INH): 5 min
Xanthine dehydrogenase/oxidase, sequence (P47989 whole entry): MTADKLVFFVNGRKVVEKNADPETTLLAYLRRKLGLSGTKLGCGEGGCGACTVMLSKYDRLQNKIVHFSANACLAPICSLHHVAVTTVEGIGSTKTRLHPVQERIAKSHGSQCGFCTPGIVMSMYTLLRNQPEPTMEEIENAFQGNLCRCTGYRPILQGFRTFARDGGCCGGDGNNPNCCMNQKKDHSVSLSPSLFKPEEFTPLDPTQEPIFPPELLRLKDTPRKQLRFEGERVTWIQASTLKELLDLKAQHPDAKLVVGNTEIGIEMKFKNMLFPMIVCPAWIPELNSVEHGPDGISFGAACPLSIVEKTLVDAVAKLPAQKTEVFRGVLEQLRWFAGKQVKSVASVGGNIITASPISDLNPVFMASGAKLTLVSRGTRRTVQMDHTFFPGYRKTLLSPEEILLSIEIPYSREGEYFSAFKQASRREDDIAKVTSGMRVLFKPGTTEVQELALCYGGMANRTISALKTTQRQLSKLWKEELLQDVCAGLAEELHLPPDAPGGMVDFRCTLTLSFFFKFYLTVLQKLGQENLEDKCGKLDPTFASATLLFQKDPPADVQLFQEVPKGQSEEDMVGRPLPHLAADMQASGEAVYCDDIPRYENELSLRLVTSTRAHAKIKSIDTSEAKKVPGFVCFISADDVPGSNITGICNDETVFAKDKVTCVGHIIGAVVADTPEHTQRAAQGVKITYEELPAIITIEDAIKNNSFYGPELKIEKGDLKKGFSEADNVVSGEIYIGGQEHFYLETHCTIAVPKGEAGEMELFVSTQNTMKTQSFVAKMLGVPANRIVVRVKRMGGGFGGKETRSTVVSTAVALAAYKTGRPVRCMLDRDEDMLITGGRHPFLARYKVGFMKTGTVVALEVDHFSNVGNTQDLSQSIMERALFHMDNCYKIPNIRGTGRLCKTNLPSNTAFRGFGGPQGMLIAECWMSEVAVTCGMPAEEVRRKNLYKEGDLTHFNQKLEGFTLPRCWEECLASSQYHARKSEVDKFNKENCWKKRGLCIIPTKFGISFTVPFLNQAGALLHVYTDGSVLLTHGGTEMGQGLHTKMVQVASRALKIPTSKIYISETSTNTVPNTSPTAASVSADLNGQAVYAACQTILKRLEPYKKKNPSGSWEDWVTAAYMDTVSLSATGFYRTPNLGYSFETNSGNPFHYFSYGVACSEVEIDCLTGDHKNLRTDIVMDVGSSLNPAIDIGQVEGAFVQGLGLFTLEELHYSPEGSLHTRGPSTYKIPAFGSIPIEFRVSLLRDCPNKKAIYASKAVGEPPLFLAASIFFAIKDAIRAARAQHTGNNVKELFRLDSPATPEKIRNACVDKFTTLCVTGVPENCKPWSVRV

[2] = Antioxidant activity against oxide-induced pBR322 DNA damage at 300 uM by agarose gel electrophoresis; type: functional
Summary of the method: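 Supercoiled pBR322 plasmid DNA (500 ng) in phosphate buffer pH 7.4, exposed for 20 min to superoxide generated by xanthine/xanthine oxidase, with or without test agent at 300 µM. SOD and quercetin were positive controls. Strand breaks were resolved by gel electrophoresis.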

[3] = Antioxidant activity assessed as ABTS radical scavenging activity; type: functional
Summary of the method: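 ABTS (7 mM in deionized water) was mixed with 2.45 mM potassium persulfate to form the radical cation. 180 µL of this solution was combined with 40 µL of sample, and absorbance was read at 630 nm. Vitamin E served as positive control. Mean ± s.e.m., n = 3.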

[4] = tested on: NTUB1; test: Induction of apoptosis in human NTUB1 cells assessed as increase in ROS level at 20 uM after 24 hrs by flow cytometry; type: functional, cell-based
Summary of the method: (§1)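 NTUB1 cells in 6-well plates were treated for 24 h at 20 or 40 µM. Controls were 1 mM NAC and 10 µM cisplatin. 10 µM DCFH-DA was added 30 min before harvest; cells were then trypsinized and washed in PBS. DCF green fluorescence was read by flow cytometry through a 525 nm band-pass filter and expressed relative to control. Mean ± S.D., n = 3.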

[5] = Cytotoxicity against human NTUB1 cells after 72 hrs by MTT assay; type: functional, cell-based; details: NTUB1, 72 h
Summary of the method: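 NTUB1 cells in RPMI 1640 with 10% FBS were seeded at 1 × 10³ cells/well and left overnight at 37 °C. They were then exposed to graded concentrations for 72 h. MTT was added; plates were spun, the medium removed and DMSO added, and absorbance read at 540 nm. Viability is the ratio to untreated control, and IC50 was taken from the curve. Mean ± S.D., n = 3.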

[6] = Induction of apoptosis in human NTUB1 cells assessed as increase in ROS level at 20 to 40 uM after 24 hrs by flow cytometry relative to control; type: functional; summary of the method: as §1
[7] = Cell cycle arrest in human NTUB1 cells assessed as accumulation in subG1 phase at 40 uM after 24 hrs using propidium iodide by FACS analysis; type: functional, cell-based
Summary of the method: (§2)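 NTUB1 bladder carcinoma cells (3 × 10⁵ or 8 × 10⁵ per 10 cm dish) were exposed to 40 or 60 µM for 24 h. Cells were trypsinized, fixed in ice-cold methanol at −20 °C overnight, and stained with 50 µg/mL propidium iodide for 30 min at room temperature. DNA content was measured by flow cytometry, with the sub-G1 fraction taken as apoptosis. Three independent experiments.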

[8] = Cell cycle arrest in human NTUB1 cells assessed as accumulation in subG1 phase at 60 uM after 24 hrs using propidium iodide by FACS analysis; type: functional, cell-based; summary of the method: as §2
[9] = Cytotoxicity against human SV-HUC1 cells at 0.3 to 50 uM after 72 hrs by MTT assay; type: cell-based; details: sv-huc1, 72 h
Summary of the method: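 SV-HUC1 cells (SV40-immortalized human uroepithelium), grown in F12 with 10% FBS, were seeded at 1 × 10³ cells/well and left overnight. Graded concentrations were applied for 72 h at 37 °C. Read-out was MTT formazan dissolved in DMSO, absorbance at 540 nm. Viability is expressed relative to untreated control. Mean ± S.D., n = 3.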

[10] = tested on: NTUB1; test: Induction of apoptosis in human NTUB1 cells assessed as increase in ROS level at 40 uM after 24 hrs by flow cytometry; type: functional, cell-based; summary of the method: as §1

Row | Molecule | IC50 [1] [µM] | inhibition (INH) [1] | Activity [2] | IC50 ([3]; read-out: IC50) [µM] | further results
1 | O=c1c2ccccc2oc2cc(OCCCN3CCCC3)ccc12 | 65.5 | Dose-dependent effect | Active |  | IC50 [3]: Not Active
2 | O=c1c2ccc(O)cc2oc2cc(OCCCN3CCNCC3)ccc12 | 91.9 | Dose-dependent effect |  | 65 | 
3 | O=c1c2ccccc2oc2cc(OCCCN3CCNCC3)ccc12 | 109 | Dose-dependent effect | Active | 75.1 | 
4 | O=c1c2ccc(O)cc2oc2cc(OCCCN3CCCC3)ccc12 | 68.8 | Dose-dependent effect | Active | 88.8 | 
5 | Oc1ncnc2[nH]ncc12 [ALLOPURINOL] |  | Dose-dependent effect |  |  | 
6 | CCN(CC)CCCOc1ccc2c(=O)c3ccccc3oc2c1 | 56.5 | Dose-dependent effect | Active | 84.9 | 
7 | O=c1c2ccccc2oc2cc(OCCCN3CCCCC3)ccc12 | 37.8 | Dose-dependent effect | Active | 90 | Activity [4]: Active; IC50 [5]: 31.2 µM; Activity [6]: 250%; Activity [7]: Active
8 | CN1CCN(CCCOc2ccc3c(=O)c4ccc(O)cc4oc3c2)CC1 | 44.3 | Dose-dependent effect |  | 76.5 | 
9 | VITAMIN E |  |  |  | 77.2 | 
10 | O=c1c2ccc(O)cc2oc2cc(OCCCNC3CC3)ccc12 | 63 | Dose-dependent effect | Active | 108 | 
11 | O=c1c2ccc(O)cc2oc2cc(OCCCN3CCCCC3)ccc12 | 82.3 | Dose-dependent effect | Active | 69.3 | Activity [8]: Active; Activity [9]: Non-toxic; IC50 [5]: 35.1 µM; Activity [6]: 250%; Activity [10]: Active
12 | CCN(CC)CCCOc1ccc2c(=O)c3ccc(O)cc3oc2c1 | 53.5 | Dose-dependent effect |  | 80.5 | 
13 | O=c1c2ccc(O)cc2oc2cc(OCCCNC3CCCCC3)ccc12 | 72.9 | Dose-dependent effect | Active | 106 | 
14 | CN1CCN(CCCOc2ccc3c(=O)c4ccccc4oc3c2)CC1 | 47.3 | Dose-dependent effect | Active | 152 | 
